Screening results from PubChem BioAssay.
Only some compounds are listed: those with a hit (about 0.96% of all), similar ones and a draw of the others.
AGP1-GFP MLPCN: modulators of AGP1-GFP expression in yeast TOR pathway, primary screen, cell-based, multiplex flow cytometry, S. cerevisiae, MLPCN library; 3 h; GFP as percent of DMSO wells; GFP response vs DMSO, % at 10 µM; 320,000 compounds, 0.02% hits; AID 2066, 2009;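 active = GFP response relative to DMSO above a set limit, near screen average plus 3 SD, cut at about 150% in these data; inconclusive = fewer than 70 cells counted for the yeast strain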;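 note: median GFP channel fluorescence of the gated AGP1 strain per well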
MEP2-GFP yeast: modulators of MEP2-GFP levels in yeast, primary screen, S. cerevisiae, multiplex flow cytometry, MLPCN library | 330,000 compounds, 0.51% hits | AID 2016, 2009 | S. cerevisiae MEP2-GFP strain, 3 h; 100% = DMSO control level | GFP response vs DMSO, % at 10 µM;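 active = GFP response versus DMSO above a set limit, roughly screen mean plus 3 SD, cut at about 180% in these data; inconclusive = fewer than 70 cells counted for a yeast strain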;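 note: median GFP fluorescence of the barcode-gated MEP2-GFP cells per well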
RPL19A-GFP yeast: RPL19A-GFP expression modulators in yeast, primary screen, cell-based, S. cerevisiae, multiplex flow cytometry, MLPCN; S. cerevisiae RPL19A-GFP strain, 3 h; hits give low values; percent response vs DMSO, % at 10 µM; 330,000 compounds, 0.3% hits; AID 2025, 2009;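 active = percent response vs DMSO below 50%; inconclusive = fewer than 70 events counted for the yeast strain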;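 note: median channel GFP fluorescence of the barcoded RPL19A-GFP strain; ratio of sample median GFP to plate DMSO average so 100% = DMSO; lower means less RPL19A-GFP as with rapamycin TOR inhibition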
LAP4 TOR yeast: modulators of LAP4-GFP expression in yeast, primary screen, S. cerevisiae, multiplex flow cytometry, MLPCN library; 3 h; median GFP as percent of DMSO wells; GFP response vs DMSO, % at 10 µM; 320,000 compounds, 0.34% hits;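 active = GFP response vs DMSO above a set limit, about the screen mean plus 3 SD, cut at about 150% in these data; inconclusive = under 70 cell events counted for the yeast strain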
CIT2 TOR yeast: modulators of CIT2-GFP expression in yeast, primary screen, S. cerevisiae, GFP fusion, multiplex flow cytometry, MLPCN library. S. cerevisiae CIT2-GFP strain, 3 h; 100 means same as DMSO wells. GFP response vs DMSO, % at 10 µM. 320,000 compounds, 0.065% hits;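 active = GFP response relative to DMSO above a set limit, near the screen mean plus 3 SD, cut at about 150% in these data; inconclusive = Fewer than 70 cells measured for a yeast strain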;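 note: ratio of well median GFP fluorescence to mean of DMSO wells on the plate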
T cell modulator: modulators of CD8 T cell-vesicle binding, primary screen, mouse 2C CD8+ T cells, flow cytometry; 2C CD8+ T cell-vesicle binding; hits give low values; response (vesicle binding), % at 7 µM; AID 2052, 2009; 330,000 compounds, 0.068% hits;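 active = response, share of CD8 T cells binding vesicles, and their 90th percentile fluorescence all below set limits, cut at about 80% in these data, passing the limit was not always enough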;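 note: values below 100% mean blocked vesicle binding to the CD8+ T cells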
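Benchmarks: naked versus QL9-loaded vesicles / Assay system: purified 2C TCR transgenic mouse naive CD8+ T cells / Technique: high-throughput flow cytometry with anti-B7-1 and anti-CD8 staining / Timing: Cell–vesicle co-incubation 1.5 h at 37 °C, staining 20 min on ice / Read-out: percent CD8+ FL2 mean versus row control / Probe or stimulus: QL9-loaded Drosophila micro-vesicles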
* hit, by the source's call; [ ] = dose if it differs, or a comment.

`CN1CCN(CC(=O)c2ccccc2F)CC1` gave AGP1-GFP MLPCN 103.3, MEP2-GFP yeast 103.7, RPL19A-GFP yeast 106.6, LAP4 TOR yeast 101.8, CIT2 TOR yeast 107.7 and T cell modulator 146.3.
`Cn1c(CNC(=O)CNC(=O)c2cccc(Cl)c2)cc(=O)n(C)c1=O` gave AGP1-GFP MLPCN 99.7, MEP2-GFP yeast 96.4, RPL19A-GFP yeast 101.1, LAP4 TOR yeast 104.3, CIT2 TOR yeast 99.9 and T cell modulator 281.0.
S=C(NCCN1CCOCC1)NC1CCCC1 was read as AGP1-GFP MLPCN 105.4, MEP2-GFP yeast 110.5, RPL19A-GFP yeast 111.1, LAP4 TOR yeast 105.4, CIT2 TOR yeast 108.3 and T cell modulator 198.7.
`O=C(NCCc1ccccc1)C(c1ccc(F)cc1)N(C(=O)c1csnn1)C1CC1` (configuration not stated) gave AGP1-GFP MLPCN inconclusive, MEP2-GFP yeast 201.2*[may fluoresce violet], RPL19A-GFP yeast 28.1*[may fluoresce violet], LAP4 TOR yeast 57.5, CIT2 TOR yeast inconclusive and T cell modulator 200.9.
For COc1ccc(Nc2nc(-c3cccc([N+](=O)[O-])c3)nc3ccccc23)c(OC)c1 the results were AGP1-GFP MLPCN 104.6, MEP2-GFP yeast 110.4, RPL19A-GFP yeast 108.5, LAP4 TOR yeast 115.6, CIT2 TOR yeast 104.0 and T cell modulator 288.9.
For Cc1ccc(N2CC(C(=O)Nc3ccc(S(=O)(=O)N4CCOCC4)cc3)CC2=O)cc1 (configuration not stated) the results were AGP1-GFP MLPCN 107.2, MEP2-GFP yeast 104.6, RPL19A-GFP yeast 101.3, LAP4 TOR yeast 104.4, CIT2 TOR yeast 95.0 and T cell modulator 297.2.
Cc1ccc(S(=O)(=O)Nc2ccc3c(c2)OCCO3)c(C)c1NS(C)(=O)=O was read as AGP1-GFP MLPCN 113.7, MEP2-GFP yeast 100.4, RPL19A-GFP yeast 106.5, LAP4 TOR yeast 88.0, CIT2 TOR yeast 114.3 and T cell modulator 174.1.
`COc1nc(NC(=O)c2ccc(F)cc2)nc(OC)c1-c1ccccc1` gave AGP1-GFP MLPCN 92.2, MEP2-GFP yeast 91.2, RPL19A-GFP yeast 95.5, LAP4 TOR yeast 89.8, CIT2 TOR yeast 91.1 and T cell modulator 781.6.
`O=C(COC(=O)/C=C/c1cccc(F)c1)NC1CCCC1` gave AGP1-GFP MLPCN 92.3, MEP2-GFP yeast 94.1, RPL19A-GFP yeast 92.8, LAP4 TOR yeast 103.4, CIT2 TOR yeast 85.3 and T cell modulator 273.4.
c1ccc(-c2nc(N3CCCCCC3)nc(-n3ccnc3)n2)cc1 was read as AGP1-GFP MLPCN 81.9, MEP2-GFP yeast 103.5, RPL19A-GFP yeast 100.8, LAP4 TOR yeast 130.0, CIT2 TOR yeast 90.4 and T cell modulator 263.8.
NNC(=O)Cn1nc(Cc2ccccc2)n(N)c1=O was read as AGP1-GFP MLPCN 96.8, MEP2-GFP yeast 97.3, RPL19A-GFP yeast 97.7, LAP4 TOR yeast 92.8, CIT2 TOR yeast 93.2 and T cell modulator 66.7.
`CC(NC(=O)c1ccccc1)c1nc2ccccc2n1Cc1ccccc1F` (configuration not stated) gave AGP1-GFP MLPCN inconclusive, MEP2-GFP yeast 292.9*[may fluoresce violet], RPL19A-GFP yeast 15.7*[may fluoresce violet], LAP4 TOR yeast 71.4, CIT2 TOR yeast inconclusive and T cell modulator 867.2.
O=[N+]([O-])c1cc([N+](=O)[O-])c2cc3ccccc3nc2c1 was read as AGP1-GFP MLPCN 96.6, MEP2-GFP yeast 104.8, RPL19A-GFP yeast 100.8, LAP4 TOR yeast 189.3*, CIT2 TOR yeast 96.0 and T cell modulator 323.3.
O=C1CNC(=S)N1CCc1ccc(O)c(O)c1 was read as AGP1-GFP MLPCN 111.3, MEP2-GFP yeast 99.0, RPL19A-GFP yeast 98.1, LAP4 TOR yeast 111.5, CIT2 TOR yeast 100.5 and T cell modulator 187.1.
`O=S(=O)(Nc1cccc(-c2ccc(N3CCCCCC3)nn2)c1)c1ccccc1F` gave AGP1-GFP MLPCN 14.7, MEP2-GFP yeast 116.5, RPL19A-GFP yeast 47.0*, LAP4 TOR yeast 78.7, CIT2 TOR yeast 99.1 and T cell modulator 371.3.
